Screening results from PubChem BioAssay.
proCasp7 act – counter-screen for procaspase-3 activators: activators of human procaspase-7; activation, % at 8.5 µM; recombinant procaspase-7, Ac-DEVD-pNA absorbance 405 nm; D23A/D198A/D206A triple mutant, cannot self-cleave; scale: DMSO 0, 5 µM enzyme 100; P55210; 330,000 tested, 0.093% active;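 active = percent activation above the screen-wide mean plus 3 SD, cut at about 25% in these data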
Target sequence (P55210 whole entry D23A/D198A/D206A): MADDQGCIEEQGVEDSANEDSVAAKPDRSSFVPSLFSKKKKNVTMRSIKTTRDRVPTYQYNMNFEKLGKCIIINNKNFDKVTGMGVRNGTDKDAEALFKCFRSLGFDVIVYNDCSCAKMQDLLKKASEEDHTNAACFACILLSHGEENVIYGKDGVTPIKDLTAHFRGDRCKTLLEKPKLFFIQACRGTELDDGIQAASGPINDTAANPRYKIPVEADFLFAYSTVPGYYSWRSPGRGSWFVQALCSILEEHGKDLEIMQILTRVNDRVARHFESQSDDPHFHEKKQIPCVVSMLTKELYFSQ
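buffer or medium = Zinc-free HEPES/NaCl buffer, pH 7.4 | material = Procaspase-7 triple mutant (PC-7 D3A) | input = 2 µM procaspase-7 mutant as dispensed | signal = Epi-absorbance of released pNA at 405 nm, two timepoints | timing = 1 h preincubation, 2 h reaction | replicates = singlicate compound testing | evaluation = % activation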
GRIN3A LBD mod – modulators (binders) of human NR3A ligand-binding domain; NR3A LBD differential scanning fluorimetry, Tm shift; 0% = protein alone, 100% = glycine-bound protein; Tm shift relative to glycine control, % at 25 µM; AID 1259313; 340,000 tested, 2.5% active;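 active = melting temperature shift of at least 10% of the positive control shift, at one fixed dose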
aDG glyco up – increases alpha dystroglycan glycosylation | Pro5-aDG cells, alpha-DG glycosylation AlphaScreen (IIH6); 0% Pro5, 100% B10-LARGE cell signal | activation, % at 10 µM | 360,000 tested, 0.22% active;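 active = activation of at least 8% versus controls, or a plate z-score of at least 8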;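 note: Pro5 are CHO cells carrying HIG-tagged alpha-DG that lacks glycosylation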
proCasp3 act – procaspase-3 (human) activation; 330,000 tested, 0.11% active; P42574; activation, % at 8.5 µM; recombinant procaspase-3 D3A, Ac-DEVD-pNA absorbance 405 nm;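 active = activation above the mean of all tested compounds plus 3 SD, cut at about 21% in these data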
Target sequence (P42574 whole entry D9A/D28A/D175A): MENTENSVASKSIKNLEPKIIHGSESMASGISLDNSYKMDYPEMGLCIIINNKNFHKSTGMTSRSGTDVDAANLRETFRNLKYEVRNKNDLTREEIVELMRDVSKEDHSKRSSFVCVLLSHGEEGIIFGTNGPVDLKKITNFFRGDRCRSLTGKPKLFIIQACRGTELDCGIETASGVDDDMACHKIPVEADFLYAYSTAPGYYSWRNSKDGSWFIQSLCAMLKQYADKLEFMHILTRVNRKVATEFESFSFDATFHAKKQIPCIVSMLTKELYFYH
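Assay system: Procaspase-3 D3A mutant, all three cleavage aspartates alanine. Buffer or medium: Zinc-free HEPES saline buffer with Triton X-100. Times: 1 h compound preincubation, 2 h substrate hydrolysis at 25 °C. Measured by: 405 nm absorbance of p-nitroaniline, reads at 0 and 120 min. Read-out basis: percent activation relative to control range. Replicates: singlicate.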
MPTP inh – inhibitors of mitochondrial permeability transition pore; isolated mouse mitochondria, Ca2+ swelling absorbance, 30 min; inhibition, % at 10 µM; 360,000 tested, 1.4% active;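 active = inhibition of 50% or more, scaled per plate between neutral and stimulator controls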
Each line names hits and unclear results; the compound was inactive in the other large screens. The list is not random: actives were taken first. Their share in the collection is about 3.7%.

COc1ccc(/C=C/C(=O)Nc2ccccc2C(=O)O)cc1	GRIN3A LBD mod 20
Cc1c(C(=O)N2CCc3ccccc32)oc2ccccc12	GRIN3A LBD mod 14
COc1ccccc1S(=O)(=O)N(C)C[C@H]1OCc2cn(nn2)CCCC(=O)N([C@@H](C)CO)C[C@@H]1C	none (no result: proCasp7 act, GRIN3A LBD mod, proCasp3 act)
C#CCOCCOCCOCCNc1nc(N2CCN(C(=O)CCCCCCCCCCNC(=O)[C@H]([C@@H](C)CC)n3cc(CCCCCN)nn3)CC2)nc(N2CCN(C(=O)CCCCCCCCCCNC(=O)[C@H]([C@@H](C)CC)n3cc(CCCCN=C(N)N)nn3)CC2)n1	none (no result: GRIN3A LBD mod)
O=C(Nc1nnc([C@@H]2O[C@H](CO)[C@@H](O)[C@H]2O)s1)Nc1ccccc1C(F)(F)F	none (no result: proCasp7 act, GRIN3A LBD mod, proCasp3 act)
O=S(=O)(NN=Cc1ccc(O)cc1O)c1cc(Cl)c(Cl)cc1Cl	GRIN3A LBD mod 22 (no result: proCasp7 act, proCasp3 act)
CC(NCC(=O)Nc1cc(S(=O)(=O)N2CCOCC2)ccc1N1CCOCC1)c1ccco1 (stereo unspecified)	none
COc1ccc(C(=O)Nc2cccc([N+](=O)[O-])c2)cc1Br	GRIN3A LBD mod 21.7
CN(C)S(=O)(=O)c1ccc(C(=O)Nc2nc(-c3ccccc3)c(C(=O)c3ccccc3)s2)cc1	GRIN3A LBD mod 22.2
COC1CCCCC1NS(=O)(=O)c1ccccc1 (stereo unspecified)	GRIN3A LBD mod 18
CCOC(=O)N1CCC(Nc2c(Nc3ccc(F)cc3)c(=O)c2=O)CC1	none
O=C(Nc1ccc(O)cc1)c1cccc(Oc2ccc([N+](=O)[O-])cc2)c1	GRIN3A LBD mod 32
Cc1ccc(C)c(NC(=O)CN(C)C(=O)c2cccc(S(=O)(=O)N3CCN(Cc4ccccc4)CC3)c2)c1	GRIN3A LBD mod 17
O=C(Nc1ccc(Cl)c(Cl)c1)OCCNC(=O)c1cccc(Cl)c1	GRIN3A LBD mod 13.4
COc1ccc2nc(SCC(=O)C(C)(C)C)[nH]c2c1	GRIN3A LBD mod 123
CC1(C(=O)NS(=O)(=O)c2cccc(C#N)c2)CCN1C(=O)c1ccc(C2CCCCC2)cc1 (stereo unspecified)	none (no result: proCasp7 act, GRIN3A LBD mod, proCasp3 act)
Oc1ccc(C[C@H]2CNC(=S)N2CC2CCCN2C[C@H](Cc2ccccc2)N2C[C@H](Cc3ccc(O)cc3)N(CC3CCCCCC3)C2=S)cc1 (stereo partly specified)	GRIN3A LBD mod 33 (no result: proCasp7 act, proCasp3 act)
CCOc1ccc(-c2c(C(=O)N/N=C/c3ccsc3)nnn2-c2nonc2N)cc1	GRIN3A LBD mod 13
Nc1ncnc2c1ncn2[C@@H]1O[C@H](CNC(=O)[C@@H](N)C2CCCCC2)[C@@H](O)[C@H]1O	GRIN3A LBD mod 15
CC(C)n1cc(CN2CCC(C(=O)Nc3cccc(-c4cccc(Cl)c4)c3)CC2)cn1	aDG glyco up 8.6
N#Cc1c(C#N)c(SSc2c(C#N)c(C#N)c(N)n2-c2ccccc2)n(-c2ccccc2)c1N	none (no result: proCasp7 act, proCasp3 act)
CS(=O)(=O)c1ccc(CNC(=O)C2(C(F)(F)F)C/C(=C\Cc3ccccc3)CCCO2)cc1 (stereo unspecified)	GRIN3A LBD mod 15.7
CCCCCCCCCCOC(=O)Cn1c(COc2ccccc2)[n+](C)c2ccccc21	none
C/C(=N\NC(=O)c1ccc(F)cc1)c1ccccn1	GRIN3A LBD mod 11.8
COc1ccc2[nH]c(C)c(CCNc3ccc(C(F)(F)F)cc3[N+](=O)[O-])c2c1	GRIN3A LBD mod 19.1
C=Cn1cc(CNC[C@H]2O[C@@H](n3ccc(N)nc3=O)[C@H](O)[C@@H]2O)c(C)n1	none (no result: proCasp7 act, GRIN3A LBD mod, proCasp3 act)
COc1cc(C2C(C(C)=O)=C(O)C(=O)N2CCc2ccc(OC)c(OC)c2)ccc1O (stereo unspecified)	none
O=C(N/N=C/c1cccc(Oc2ccccc2)c1)c1ccc(O)cc1O	GRIN3A LBD mod 31 (no result: proCasp7 act, proCasp3 act)
Cc1ccc(-c2nc(NC(=O)c3ccc(S(=O)(=O)N(CCC#N)CCC#N)cc3)sc2-c2ccccc2)cc1	GRIN3A LBD mod 10.3
CC1=C(C(=O)N2CCOCC2)CC(CC(=O)NC2CCCCC2)C(=O)N1Cc1ccc(C(C)(C)C)cc1 (stereo unspecified)	none (no result: proCasp7 act, GRIN3A LBD mod, proCasp3 act)
CCOC(=O)c1ccc(NC(=S)N2CCSC2c2c(F)cc(F)cc2F)cc1 (stereo unspecified)	none
CCCCC1Cc2[nH]c(=S)[nH]c(=O)c2C(C(C)C)O1 (stereo unspecified)	none (no result: proCasp7 act, GRIN3A LBD mod, proCasp3 act)
O=C(O)c1ccc(/C=N/Nc2ccc(F)cc2F)cc1	none
NC(=O)c1nc[nH]c1C(=O)Nc1cccc(C(F)(F)F)c1	none
Cc1ccc(NC(=O)C(c2ccccc2)C2CCCC2)cc1 (stereo unspecified)	none (no result: proCasp7 act, proCasp3 act)
O=C(O)CCN1C(=O)C2C3C=CC(C2C1=O)C1C(=O)N(CCC(=O)O)C(=O)C31 (stereo unspecified)	none (no result: proCasp7 act, proCasp3 act)
Cc1ccc(C(=O)N/N=C/c2ccc(OC(=O)c3ccccc3Cl)cc2)cn1	GRIN3A LBD mod 13
Cc1cc(S(=O)(=O)Nc2ccc(C(=O)NC3CC3)cc2)ccc1F	none (no result: proCasp7 act, GRIN3A LBD mod, proCasp3 act)
CCCc1nc2sc3ccccc3c(=O)c2c(=O)n1Cc1ccc(OC)cc1	GRIN3A LBD mod 15
CC(Sc1nc(N)cc(=O)[nH]1)C(=O)NNC(=O)c1cccc(Cl)c1 (stereo unspecified)	none
Oc1ccc(/C=N/Nc2ccccc2)cc1	none
O=C(COC(=O)C1CCN(c2ccc(C(F)(F)F)cn2)CC1)Nc1ccc(Cl)cc1	GRIN3A LBD mod 24
CCOC(=O)c1[nH]c2ccc(F)cc2c1NC(=O)C1=COCCO1	GRIN3A LBD mod 19.7
Cc1cc(C)n2c(NC3CCCC3)c(-c3ccc(F)cc3)nc2n1	none (no result: proCasp7 act, GRIN3A LBD mod, proCasp3 act)
O=C1CCC(C(=O)N2CCN(c3cnccn3)CC2)CN1CCc1ccccc1 (stereo unspecified)	none (no result: proCasp7 act, GRIN3A LBD mod, proCasp3 act)
N#Cc1cc(-c2ccccc2)oc1/N=C/c1ccccc1O	GRIN3A LBD mod 18
CC(=O)c1ccc(NC(=S)NC(=O)Cc2ccc(Cl)cc2)cc1	none
CCOC(=O)c1cn(CC)c2cc(Cl)c([N+](=O)[O-])cc2c1=O	GRIN3A LBD mod 11.6
O=C(/C=C/c1ccco1)Nc1ccc2nn(-c3ccccc3)nc2c1	GRIN3A LBD mod 14
c1ccc(CNc2ncnc3c2oc2ccccc23)nc1	none
CN1CCN(C2Cc3cc(F)ccc3Sc3ccc(Cl)cc32)CC1 (stereo unspecified)	none
Cc1ccccc1Cn1c(=O)c2c(nc3n2CCN3Cc2ccco2)n(C)c1=O	none (no result: proCasp7 act, proCasp3 act)
Cc1ccc(NC(=O)NCc2ccc3c(c2)OCO3)cc1	none
C=C(CN(C)C)C(=O)c1ccc(C)cc1C	GRIN3A LBD mod 14.0 (no result: proCasp7 act, proCasp3 act)
COc1ccc(CCN2C(=O)C(Oc3ccccc3)C2c2ccc3c(c2)OCO3)cc1 (stereo unspecified)	GRIN3A LBD mod 12
Cc1cccc(C(C)C)c1NC(=O)COC(=O)c1cccc(S(=O)(=O)N2CCc3ccccc3C2)c1	GRIN3A LBD mod 22
O=[N+]([O-])c1ccc2[nH]c(O)c(N=NC(=S)NCC3CCCO3)c2c1 (stereo unspecified)	GRIN3A LBD mod 27
CCCCc1ccc(NC(=O)OC)cc1	none
CC(C)CNC(=O)c1ccccc1NC(=O)CSCc1ccccc1	GRIN3A LBD mod 13.6
CCCCNC(=O)C(=O)N/N=C/c1ccc(OCC(=O)Nc2cccc(OC)c2)c(OC)c1	GRIN3A LBD mod 11
N#Cc1c(N)nc2c(c1-c1ccncc1)CCCCCC2	GRIN3A LBD mod 36
